ChEMBL document CHEMBL4732095, “Novel naphthylamide derivatives as dual-target antifungal inhibitors: Design, synthesis and biological evaluation” (Eur J Med Chem, 2021)
Calls of active or inactive are those of the source. The calls are words filed in the database; no cut-off is given here.

What was measured:
[1] = test system: Candida albicans; assay: Antifungal activity against Candida albicans ATCC 10231 assessed as inhibition of microbial growth by NCCLS protocol based method; format: functional
In short: (§1)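 Broth MIC50 determined following NCCLS guidelines in Sabouraud medium, with fungal suspension in 24-well format. Compound tested at 0.0625, 0.125, 0.5, 1, 2, 4, 8 and 16 μg/mL. Plates cultured statically at 35 °C. MIC50 is the lowest concentration giving 50% growth inhibition. Naftifine and fluconazole served as positive controls.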

[2] = test system: Pichia kudriavzevii; assay: Antifungal activity against Candida krusei ATCC 6258 assessed as inhibition of microbial growth by NCCLS protocol based method; format: functional; in short: as §1
[3] = test system: Candida tropicalis; assay: Antifungal activity against Candida tropicalis ATCC 1369 assessed as inhibition of microbial growth by NCCLS protocol based method; format: functional; in short: as §1
[4] = test system: Aspergillus fumigatus; assay: Antifungal activity against Aspergillus fumigatus KM8001 assessed as inhibition of microbial growth by NCCLS protocol based method; format: functional; in short: as §1
[5] = test system: Candida albicans; assay: Antifungal activity against fluconazole-resistant Candida albicans 632 assessed as inhibition of microbial growth by NCCLS protocol based method; format: functional
[6] = test system: Candida albicans; assay: Antifungal activity against fluconazole-resistant Candida albicans 901 assessed as inhibition of microbial growth by NCCLS protocol based method; format: functional
[7] = test system: Candida albicans; assay: Antifungal activity against fluconazole-resistant Candida albicans 904 assessed as inhibition of microbial growth by NCCLS protocol based method; format: functional
[8] = test system: Candida albicans; assay: Antifungal activity against Candida albicans ATCC SC5314 assessed as decrease in fungal cell density at 10 nM/mL by polarizing microscopy; format: functional, organism-based; conditions: dose 10.0 nmol/ml
In short: (§2)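 C. albicans ATCC SC5314 observed by polarizing microscopy over treatment time. Untreated, fluconazole- and naftifine-treated control groups were included. Cell density, dividing cells and cell fracture were assessed, with cell counts taken per field.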

[9] = test system: Candida albicans; assay: Antifungal activity against Candida albicans ATCC SC5314 assessed as reduction in cell division at 10 nM/mL by polarizing microscopy; format: functional, organism-based; conditions: dose 10.0 nmol/ml; in short: as §2
[10] = test system: Candida albicans; assay: Antifungal activity against Candida albicans ATCC SC5314 assessed as induction of cell fracture at 10 nM/mL by polarizing microscopy; format: functional, organism-based; conditions: dose 10.0 nmol/ml; in short: as §2
[11] = test system: Candida albicans SC5314; assay: Inhibition of SE/CYP51 in Candida albicans ATCC SC5314 assessed as ergosterol level at 0.5 ug/ml incubated for 48 hrs by LC/MS analysis (reference value: 95.1 %); parameters: scale not given: the % may be the effect or the level left; conditions: dose 0.5 µg/ml
In short: (§3)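 C. albicans SC5314 cells exposed to compound at 0.125, 0.5 or 4 μg/mL for 48 h, alongside untreated, fluconazole and naftifine controls. Sterols (ergosterol, squalene, lanosterol, eburicol, unknown) analysed by LC-MS. Each component expressed as percentage of total sterols from peak area ratios.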

[12] = test system: Candida albicans SC5314; assay: Inhibition of SE/CYP51 in Candida albicans ATCC SC5314 assessed as ergosterol level at 4 ug/ml incubated for 48 hrs by LC/MS analysis (reference value: 95.1 %); parameters: scale not given: the % may be the effect or the level left; conditions: dose 4.0 µg/ml; in short: as §3
[13] = test system: Candida albicans SC5314; assay: Inhibition of SE/CYP51 in Candida albicans ATCC SC5314 assessed as squalene level at 0.125 ug/ml incubated for 48 hrs by LC/MS analysis; parameters: scale not given: the % may be the effect or the level left; conditions: dose 0.125 µg/ml
In short: (§4)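 C. albicans ATCC SC5314 cells exposed to drug at 0.125, 0.5 or 4 μg/mL for 48 h, alongside an untreated control. Sterols were extracted and analysed by LC-MS. Ergosterol, squalene, lanosterol, eburicol and unknown sterols are each given as % of total sterols, calculated from the peak area ratio of each component.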

[14] = test system: Candida albicans SC5314; assay: Inhibition of SE/CYP51 in Candida albicans ATCC SC5314 assessed as squalene level at 0.5 ug/ml incubated for 48 hrs by LC/MS analysis; parameters: scale not given: the % may be the effect or the level left; conditions: dose 0.5 µg/ml; in short: as §3
[15] = test system: Candida albicans SC5314; assay: Inhibition of SE/CYP51 in Candida albicans ATCC SC5314 assessed as squalene level at 4 ug/ml incubated for 48 hrs by LC/MS analysis; parameters: scale not given: the % may be the effect or the level left; conditions: dose 4.0 µg/ml; in short: as §3
[16] = test system: Candida albicans SC5314; assay: Inhibition of SE/CYP51 in Candida albicans ATCC SC5314 assessed as lanosterol level at 0.125 ug/ml incubated for 48 hrs by LC/MS analysis; parameters: scale not given: the % may be the effect or the level left; conditions: dose 0.125 µg/ml; in short: as §4
[17] = test system: Candida albicans SC5314; assay: Inhibition of SE/CYP51 in Candida albicans ATCC SC5314 assessed as lanosterol level at 0.5 ug/ml incubated for 48 hrs by LC/MS analysis; parameters: scale not given: the % may be the effect or the level left; conditions: dose 0.5 µg/ml; in short: as §3
[18] = test system: Candida albicans SC5314; assay: Inhibition of SE/CYP51 in Candida albicans ATCC SC5314 assessed as unknown sterol level at […] ug/ml incubated for 48 hrs by LC/MS analysis (reference value: 3.5 %); parameters: scale not given: the % may be the effect or the level left; conditions: dose 0.125 µg/ml
[19] = test system: Candida albicans SC5314; assay: Inhibition of SE/CYP51 in Candida albicans ATCC SC5314 assessed as unknown sterol level at 4 ug/ml incubated for 48 hrs by LC/MS analysis (reference value: 3.5 %); parameters: scale not given: the % may be the effect or the level left; conditions: dose 4.0 µg/ml; in short: as §3
[20] = Inhibition of Candida albicans ATCC SC5314 SE incubated for 30 mins by spectrophotometric method
In short: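 Enzymes (SE, CYP51) extracted from C. albicans SC5314 using kits. 50 µg enzyme incubated with varying compound concentrations for 30 min at 37 °C in Tris pH 7.4, KCl, MgCl2, 2 mM NADPH, with squalene or eburicol as substrate. Reaction stopped with acetonitrile and centrifuged. Eburicol consumption (CYP51) read by HPLC. Squalene, after sulfuric acid/formaldehyde derivatization, read at 400 nm (SE). IC50 reported.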

[21] = test system: Candida albicans; assay: In vivo antifungal activity against Candida albicans SC5314 infected in mouse assessed as uniform cell distribution injected via abdomen for 7 days by H and E staining based histological analysis; format: functional, organism-based; conditions: time 7.0 day
In short: (§5)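 Mice infected with C. albicans SC5314 by subcutaneous abdominal injection, then randomized into saline, and two compound-treated groups. Treatment given by abdominal injection for 7 days, with body weight monitored. Heart, liver, spleen, lung, kidney and infected abdominal tissue harvested for H&E histology.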

[22] = test system: Candida albicans; assay: In vivo antifungal activity against Candida albicans infected in mouse assessed as disappearance of cell nuclear aggregation injected via abdomen for 7 days by H and E staining based histological analysis; format: functional, organism-based; conditions: SC5314, time 7.0 day; in short: as §5
[23] = Toxicity in mouse infected with Candida albicans SC5314 assessed as change in heart morphology administered via abdomen for 7 days by H and E staining based histological analysis; conditions: in vivo, ip, 168 h, time 7 day; in short: as §5
[24] = Toxicity in mouse infected with Candida albicans SC5314 assessed as change in liver morphology administered via abdomen for 7 days by H and E staining based histological analysis; conditions: in vivo, ip, 168 h, time 7 day; in short: as §5
[25] = Toxicity in mouse infected with Candida albicans SC5314 assessed as change in spleen morphology administered via abdomen for 7 days by H and E staining based histological analysis; conditions: in vivo, ip, 168 h, time 7 day; in short: as §5
[26] = Hepatotoxicity in mouse infected with Candida albicans SC5314 assessed as effect on aspartate aminotransferase level in plasma administered via abdomen for 7 days (reference value: 104.7 +/- 5.2 IU/L); format: toxicity; conditions: ip, 168 h, time 7 day
[27] = Renal toxicity in mouse infected with Candida albicans SC5314 assessed as effect on blood urea nitrogen level administered via abdomen for 7 days (reference value: 6.8 +/-0.4 mmol/L); conditions: in vivo, ip, 168 h, time 7 day
[28] = target: Lanosterol 14-alpha demethylase (Candida albicans (strain SC5314 / ATCC MYA-2876) (Yeast), UniProt P10613); assay: Inhibition of Candida albicans ATCC SC5314 CYP51 incubated for 30 mins by HPLC method
Lanosterol 14-alpha demethylase, sequence (P10613 whole entry): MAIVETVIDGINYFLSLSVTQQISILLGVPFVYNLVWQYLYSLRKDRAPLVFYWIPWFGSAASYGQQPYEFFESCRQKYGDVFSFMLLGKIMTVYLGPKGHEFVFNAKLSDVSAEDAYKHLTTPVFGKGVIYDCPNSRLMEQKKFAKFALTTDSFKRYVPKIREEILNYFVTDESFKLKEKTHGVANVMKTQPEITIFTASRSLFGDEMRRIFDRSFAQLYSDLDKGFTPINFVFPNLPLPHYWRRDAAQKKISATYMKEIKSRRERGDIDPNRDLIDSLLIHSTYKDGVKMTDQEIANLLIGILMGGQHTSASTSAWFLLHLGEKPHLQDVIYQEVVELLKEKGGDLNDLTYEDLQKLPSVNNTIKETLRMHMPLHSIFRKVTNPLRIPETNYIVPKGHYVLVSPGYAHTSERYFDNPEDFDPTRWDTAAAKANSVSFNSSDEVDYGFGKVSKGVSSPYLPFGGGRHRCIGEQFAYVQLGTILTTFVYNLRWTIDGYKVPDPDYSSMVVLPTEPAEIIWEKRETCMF

Compound | MIC50 [1] | MIC50 [2] | MIC50 [3] | MIC50 [4] | MIC50 [5] | MIC50 [6] | MIC50 [7] | Activity [8] | Activity [9] | Activity [10] | Activity [11] | Activity [12] | Activity [13] | Activity [14] | Activity [15] | Activity [16] | Activity [17] | Activity [18] | Activity [19] | IC50 [20] | other results
CC(NC(=O)c1cccc2ccccc12)C(=O)NC(Cn1ccnc1)C(=O)c1ccccc1 (stereo unspecified) | 0.125 µg/mL | 0.25 µg/mL | 0.125 µg/mL | 4 µg/mL | 8 µg/mL | 4 µg/mL | 4 µg/mL | Active | Active | Active | 29.9% | 10.8% | 7.9% | 21.6% | 27.9% | 2.8% | 8.7% | 5.4% | 6.2% | 961 nM | Activity [21]: Active; Activity [22]: Active; Activity [23]: Non-Toxic; Activity [24]: Non-Toxic; Activity [25]: Non-Toxic; Activity [26]: 112.3 IU/L; Activity [27]: 6.4 mmol/L; IC50 [28]: 537 nM
O=C(NC(Cn1ccnc1)C(=O)NCc1ccncc1)c1ccc2ccccc2c1 (stereo unspecified) | 0.25 µg/mL | 0.25 µg/mL | 0.25 µg/mL | 4 µg/mL | 8 µg/mL | 4 µg/mL | > 16 µg/mL | Active | Active | Active | 35.6% | 13.2% | 9.2% | 14.5% | 20.5% | 3.8% | 7.2% | 5% | 6.1% | 685 nM | Activity [21]: Active; Activity [22]: Active; Activity [23]: Non-Toxic; Activity [24]: Non-Toxic; Activity [25]: Non-Toxic; Activity [26]: 108.6 IU/L; Activity [27]: 7.3 mmol/L; IC50 [28]: 1150 nM
